# Reference: ChEMBL document CHEMBL5029154, “Design, Synthesis, and Biological Evaluation of Organic Nitrite (NO2-) Donors as Potential Anticerebral Ischemia Agents” (J Med Chem, 2021)
# Activity calls are given as the source filed them. The rule behind the calls is not given here.
# How the values were obtained:
# Cortical neurone [1] = assay: Effect on Nrf2 mRNA transcript level in OGD/R-induced rat primary cortical neuron pretreated at 1.8 uM for 24 hrs followed by subjected to OGD for 2 hrs measured after 24 hrs under normoxic condition by RT-qPCR analysis; format: functional, tissue-based
# Outline: (§1)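 Primary rat cortical neurons were pretreated with 1.8 μM compound for 24 h, given 2 h OGD, then 24 h normoxic culture. Nrf2, HO-1 and NQO1 mRNA were measured by RT-qPCR. Cytoplasmic and nuclear protein (30 μg/lane) were blotted for Nrf2, with lamin A and β-actin as references, and quantified by densitometry as the nuclear:cytoplasmic ratio. Three independent experiments, mean ± SD.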
# Cortical neurone [2] = assay: Induction of Nrf2 protein level in OGD/R-induced rat primary cortical neuron pretreated at 1.8 uM for 24 hrs followed by subjected to OGD for 2 hrs measured after 24 hrs under normoxic condition by Western blot analysis; format: functional, tissue-based; outline: as §1
# [3] = Neuroprotective activity against in OGD/R-induced rat cortical neuron apoptosis assessed as early apoptotic cells pretreated at 1.8 uM for 24 hrs followed by subjected to OGD for 2 hrs measured after 24 hrs under normoxic condition by PI/FITC-H staining based flow cytometry (reference value: 58.46%); format: functional, Cortical neurone
# Cortical neurone [4] = assay: Induction of NQO1 mRNA transcript level in OGD/R-induced rat primary cortical neuron pretreated at 1.8 uM for 24 hrs followed by subjected to OGD for 2 hrs measured after 24 hrs under normoxic condition by RT-qPCR analysis; format: functional, tissue-based; outline: as §1
# [5] = Neuroprotective activity against in OGD/R-induced rat cortical neuron apoptosis assessed as late apoptotic cells pretreated at 1.8 uM for 24 hrs followed by subjected to OGD for 2 hrs measured after 24 hrs under normoxic condition by PI/FITC-H staining based flow cytometry (reference value: 6.31%); format: functional, Cortical neurone
# [6] = Neuroprotective activity against in OGD/R-induced rat cortical neuron apoptosis assessed as necrotic cells pretreated at 1.8 uM for 24 hrs followed by subjected to OGD for 2 hrs measured after 24 hrs under normoxic condition by PI/FITC-H staining based flow cytometry (reference value: 3.68%); format: functional, Cortical neurone
# [7] = Neuroprotective activity against in OGD/R-induced rat primary cortical neuron apoptosis assessed as viable cells pretreated at 1.8 uM for 24 hrs followed by subjected to OGD for 2 hrs measured after 24 hrs under normoxic condition by PI/FITC-H staining based flow cytometry (reference value: 31.55%); format: functional; conditions: Cortical neurone, read-out: Activity
# Outline: (§2)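 Cortical neurons were isolated from SD rat cortex by enzymatic digestion, plated on poly-lysine in 10% FBS DMEM, and pretreated 24 h at 1.8 μM in basal medium with 2% B27. OGD was run in glucose/FBS-free DMEM under 1% O₂, followed by 24 h reoxygenation in 10% FBS DMEM. Viability was read by MTT; apoptosis was also assessed. Three independent experiments.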
# Cortical neurone [8] = assay: Induction of HO-1 mRNA transcript level in OGD/R-induced rat primary cortical neuron pretreated at 1.8 uM for 24 hrs followed by subjected to OGD for 2 hrs measured after 24 hrs under normoxic condition by RT-qPCR analysis; format: functional, tissue-based; outline: as §1
# [9] = Drug metabolism assessed as nitric oxide release in presence of bovine plasma at 200 uM measured after 1 hr by Griess reagent based assay; format: ADME, cell-free, Bos taurus; conditions: cattle
# Cortical neurone [10] = assay: Neuroprotective activity against in OGD/R-induced Sprague-Dawley rat cortical neuron injury assessed as cell viability pretreated at 1.8 uM for 24 hrs followed by subjected to OGD for 2 hrs measured after 24 hrs under normoxic condition; format: functional, tissue-based; outline: as §2
# HUVEC = assay: Angiogenesis activity in HUVEC cells assessed as increase in tube formation at 1.8 uM measured after 8 hrs by inverted microscopy; format: functional, cell-based; conditions: Homo sapiens
# Outline: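 Early-passage HUVECs (passages 2–6), grown in DMEM with 10% FBS, glutamine, pyruvate and antibiotics, were seeded at 8 × 10⁴ cells/well on Matrigel. They were exposed to vehicle or compound for 8 h at 37 °C, 5% CO₂. Tubes were counted under an inverted microscope.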
# Cortical neurone [11] = assay: Neuroprotective activity against in OGD/R-induced rat cortical neuron cytotoxicity assessed as decrease in cell viability pretreated at 1.8 uM for 24 hrs followed by subjected to OGD for 2 hrs measured after 24 hrs under normoxic condition by MTT assay; format: functional, tissue-based
# Outline: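 Primary rat cortical neurons from enzymatically digested cortex, plated on poly-lysine in DMEM/10% FBS for 4 h. Pretreated 24 h in neuron basal medium with 2% B27, then glucose/FBS-free DMEM at 1% O2. Returned to 10% FBS DMEM under normoxia for 24 h. Viability by MTT; three independent experiments, mean SD.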
smiles,measurement,setting,value
CC(C)(C)c1cc(O)ccc1O [E319],Activity,Cortical neurone [1],inactive
same,Activity,Cortical neurone [2],Active
same,Activity,[3],13.91%
same,Activity,Cortical neurone [4],Active
same,Activity,[5],1.4%
same,Activity,[6],0.84%
same,viability at 1.8 µM,[7],84%
same,Activity,Cortical neurone [8],Active
COC(=O)/C(=C/c1ccccc1)C[N+](=O)[O-],Drug metabolism,[9],Metabolite_Detected
same,Activity,Cortical neurone [10],Active
O=[N+]([O-])C/C(=C\c1ccccc1)[N+](=O)[O-],Drug metabolism,[9],Metabolite_Detected
same,Activity,Cortical neurone [10],Active
C/C(=C\c1ccccc1)C(=O)c1ccccc1,Activity,Cortical neurone [2],Active
same,Activity,HUVEC,inactive
O=C1CCCC=C1C[N+](=O)[O-],Drug metabolism,[9],Metabolite_Detected
O=N[O-].[Na+] [SODIUM NITRITE],Activity,Cortical neurone [1],inactive
same,Activity,Cortical neurone [2],inactive
same,Activity,[3],50.12%
same,Activity,[5],2.47%
same,Activity,[6],0.51%
same,viability at 1.8 µM,[7],46.9%
same,Activity,Cortical neurone [11],inactive
N#C/C(=C\c1ccccc1)C[N+](=O)[O-],Drug metabolism,[9],Metabolite_Detected
same,Activity,Cortical neurone [10],Active
